Bioassay records: PubChem BioAssay, SRMLSC
Sampled rows, rich in hits. Any-hit rate of the full collection: about 4.3%.
Yeast lifespan up – compounds extending yeast replicative lifespan, primary screen, S. cerevisiae, OD615. 0.68% of 130,000 active. AID 775, 2007. inhibition of the nicotinamide effect, % at 10 µM. S. cerevisiae growth with nicotinamide; deaD strain in restrictive glucose medium;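 active = inhibition above a set limit, placed 3 SD over the median of all compounds, cut at about 26% in these data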;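 also: 0% = nicotinamide-treated wells and 100% = cells grown without nicotinamide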
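assay system = DeaD-strain S. cerevisiae | buffer or medium = restrictive glucose medium | reagent = 1.5 mM nicotinamide | compound = 10 µM single point, 0.25% DMSO | incubation = 48 h compound exposure at 30 °C, humidified | signal = OD615 measurement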
RAM inhibit – inhibitors of the yeast RAM network, primary screen, dse1pr::URA3 reporter, 5-FOA selection | inhibition, % at 50 µM | S. cerevisiae dse1pr::URA3 reporter, 5-FOA growth OD615, 2 d; analog-sensitive cbk1-as2 kinase mutant strain | 1.8% of 190,000 active;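 active = inhibition above a set limit, 3 SD over mean compound inhibition, cut at about 8.4% in these data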;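 also: 0% = DMSO-only wells with no growth and 100% = 10 µM 1-NA-PP1 full growth; inhibition rescues growth on 5-FOA so higher OD means more RAM inhibition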
WT yeast gro inh – growth inhibition of WT strain, primary screen, mitochondrial fusion inhibitor project, WT and mutant strains, chemical genetic; AID 1362, 2008; inhibition, % at 10 µM; 2.1% of 190,000 active; mitochondrial fusion phenotypic screen; in the data active = inhibition above about 58%; tested in S. cerevisiae
Yeast growth inh – growth inhibitors of yeast BB579 in restrictive medium, primary screen, yeast lifespan-shortening project, S. cerevisiae. OD615, 48 h. inhibition, % at 10 µM. 0.51% of 140,000 active. AID 804, 2007;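 active = inhibition above a set limit, 3 SD over the mean compound inhibition, cut at about 44% in these data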
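System: Saccharomyces cerevisiae DeaD strain BB579, replicative lifespan model yeast | Buffer or medium: Restrictive glucose-based CSMM-D medium | Times: 4 h preincubation and 48 h exposure at 30 °C | Detection: OD615 turbidity measurement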
An asterisk follows results filed as active; . = not tested or not shown.

SMILES	Yeast lifespan up	RAM inhibit	WT yeast gro inh	Yeast growth inh
O=C(/C=C/c1ccccc1)NC(NC(=S)Nc1ccc(Cl)cc1)C(Cl)(Cl)Cl (centres undefined)	-9	10*	45	-43
CCCCC(=O)NC(c1ccc([N+](=O)[O-])cc1)c1c(O)ccc2ccccc12 (centres undefined)	1	4	82*	-33
Cc1ccc(C(=O)n2nnc3ccccc32)cc1[N+](=O)[O-]	32*	2	-5	-32
S=C1NCCOCCOCCOCCOCCNC(=S)NCCOCCOCCOCCOCCN1	.	1	-19	32
C=CCN1C(=O)/C(=C/c2cccs2)S/C1=N\S(=O)(=O)c1ccc(F)cc1	9	11*	-10	-1
O=C1CSC(=NC2CCCCC2)N1	2	0	84*	28
Fc1cccc2sc(Nc3nnc(-c4ccco4)o3)nc12	94*	2	14	-46
O=[N+]([O-])c1cc(Cl)ccc1N1CCCCC1	.	1	0	.
O=C(CN1CCN(Cc2ccc3c(c2)OCO3)CC1)Nc1ccc(N2CCOCC2)cc1	.	0	-14	.
Cc1ccc(Cl)c(OC(=O)c2nn(C(C)C)c(=O)c3ccccc23)c1	16	10*	7	-23
Cc1c(Cl)cccc1NC(=S)N1CCCN(Cc2ccc(F)cc2)C1	.	1	2	.
CCn1c(=N)n(CC(=O)C23CC4CC(CC(C4)C2)C3)c2ccccc21	1	0	90*	-20
CC1(C)COC(c2coc3ccccc3c2=O)OC1	20	-1	-1	-15
O=C(N/N=C/c1cccc(O)c1)c1ccc(COc2ccccc2Br)cc1	3	0	80*	-4
CN1/C(=C\C(=S)NC(=O)c2cccc(Br)c2)C(C)(C)c2ccccc21	-3	8.9*	65*	22
O=C(Nc1cc(C(F)(F)F)ccc1N1CCCCC1)c1ccc(Br)o1	-17	11*	-2	1
O=C(OCc1nnc(-c2ccccc2)o1)c1ccc(CO)cc1	.	0	-8	.
COC(=O)c1ccc(COc2ccc(/C=N/O)cc2)o1	.	1	-19	.
CSc1cccc(NC(=O)CCCOc2ccc(Cl)cc2Cl)c1	-2	11*	13	-51
CN1CCN(/N=C/c2nc(-c3ccccc3Cl)n3ccccc23)CC1	-3	1	-14	-12
O=[N+]([O-])c1cc(-n2cnnn2)ccc1N1CCC(Cc2ccccc2)CC1	35	8.9*	52	-99
CCOC(=O)c1cn(-c2ccc(F)c(F)c2F)c2c(F)c(F)c(F)cc2c1=O	-8	3	5	-40
O=C(Cc1ccc(-n2c(=O)[nH]c3ccsc3c2=O)cc1)N1CCN(c2ccc(Cl)cc2)CC1	3	8.4*	0	-26
Cc1ccc(C(=O)Nc2cc(C(C)C)c(O)c(C(C)C)c2)cc1	-1	-1	-1	-15
CCN(C(=O)c1ccc2c(Cl)c3c(nc2c1)CCC3)c1cccc(C)c1	39*	-1	42	-38
SMILES	Yeast lifespan up	RAM inhibit	WT yeast gro inh	Yeast growth inh
CN(C)c1ccc2c3c(ccc(N(C)C)c13)COC2	.	1	1	.
O=C(/C=C/c1ccccc1)C1C(=O)c2ccccc2C1=O	43*	4	16	-49
Cc1onc(-c2ccccc2)c1C(=O)NC(=S)NNC(=O)c1ccccc1O	6	5	28	4
Cc1ccsc1/C=N/NC(=S)NCCc1ccccc1	.	2	69*	.
CC(C)(c1ccccc1)c1ccc(OCCCNCCO)cc1	-7	0	92*	-58
COc1cccc(/C=C/C(=O)OCC(=O)NCc2ccc(Cl)cc2)c1	.	4	1	.
Cc1c(-c2ccccc2)sc(N)c1C(=O)N1CCOCC1	-11	0	1	-5
COc1ccc(C2OC(=O)CC2C(=O)NCc2ccccc2Cl)cc1OC (centres undefined)	.	1	-4	.
O=C(N/N=C/c1cccc(O)c1)c1ccc(COc2cccc3cccnc23)cc1	.	2	-1	.
Cn1cnnc1SCC(=O)Nc1ncc(C(F)(F)F)cc1Cl	.	3	4	.
CC1(C(=O)OCC(=O)Nc2ccc(C(N)=O)cc2)CC1(Cl)Cl (centres undefined)	.	0	-13	.
COc1ccc([N+](=O)[O-])cc1NC(=O)CC1SC(=Nc2cccc(C)c2C)N(/N=C/c2cccc(OC)c2OC)C1=O (centres undefined)	.	10*	-4	.
CCC(C)n1c(SCc2ccc([N+](=O)[O-])cc2)nc2ccsc2c1=O (centres undefined)	1	9.6*	5	-10
CCCn1ncc(CN2CCC(CO)(CC3CCCCO3)CC2)c1C (centres undefined)	.	0	-7	.
CC(C)(C)c1cc(OC(=O)c2ccccc2F)ccc1O	.	0	72*	.
O=C(Oc1cccc(Nc2ncnc3ccccc23)c1)c1ccccc1Cl	-2	0	59*	-51
CC(=O)/C(=C/c1ccccc1)C(=O)Nc1ccccc1C	.	3	46	.
CN(C)S(=O)(=O)c1cc(C(=O)NCCCn2ccc3ccccc32)ccc1Cl	8	9.3*	3	-53
COc1ccc(CN2C(=S)NC(C)(C)CC2(C)O)cc1 (centres undefined)	41	3	0	-28
CCn1c(SCC(=O)Nc2oc(-c3ccccc3)c(-c3ccccc3)c2C#N)nnc1-c1ccco1	-13	8.8*	4	-26
C/C(=N\N=C\c1ccccc1)c1nnn(-c2nonc2N)c1C	-28	2	18	-19
CCCCCNCC(=O)Nc1cccc(C(=O)Nc2cccc(C(F)(F)F)c2)c1	.	-2	78*	.
CCCCNC(=O)c1cn(-c2ccc(OCC)cc2)c(=O)c2cc(OC)c(OC)cc12	-9	4	5	-51
NS(=O)(=O)c1ccc(N2N=C(c3ccccc3)CC2c2ccc(F)cc2)cc1 (centres undefined)	1	4	71*	-27
COCCOC(=O)c1c(C)oc2ccc(OS(C)(=O)=O)cc12	.	2	12	.
SMILES	Yeast lifespan up	RAM inhibit	WT yeast gro inh	Yeast growth inh
Cc1c(-c2ccnc3cc(C(=O)O)nn23)cnn1C	.	1	4	.
CCCCCCn1c(=O)c(-c2ccccc2)c(O)c2ccccc21	-1	9.5*	16	34
COC(=O)c1ccccc1Oc1nc(Cl)cc(OC)n1	-5	0	-14	23
CSc1ccc(/C=C(\C(=O)O)c2ccc(S(=O)(=O)N3CCCCC3)s2)cc1	5	10*	7	-30
CN1CCN(C2=Nc3cc(F)ccc3Cc3ccccc32)CC1	.	.	0	.
NNC(=O)CNC(=O)c1cccc(Br)c1	-8	3	-11	-6
COc1cc(Br)cc(-c2nc3c(c(=O)[nH]c(=O)n3Cc3ccccc3)n2C)c1O	63*	3	9	-43
Cc1cc(CNC(=O)COc2ccc(F)cc2Cl)cc(C)c1O	.	10*	-1	.
Cc1ccc(OCCNC(=O)c2cc(C(=O)NCCOc3ccc(C)cc3)cc([N+](=O)[O-])c2)cc1	6	8.9*	22	-64
Cc1nn(-c2ccccc2)c2c1C1(C(=O)N(C)c3ccccc31)C(C#N)=C(N)O2 (centres undefined)	0	9.8*	8	-33
CC1=NOC(=O)/C1=C/c1ccc(-c2ccc(Cl)cc2)o1	-7	3	75*	92*
